# Source: ChEMBL document CHEMBL3272032, “Antifolate studies. Activities of 40 potential antimalarial compounds against sensitive and chlorguanide triazine resistant strains of folate-requiring bacteria and Escherichia coli” (J Med Chem, 1977)
# Calls of active or inactive are those of the source. No cut-off for these calls is given here.
# Assays:
# Enterococcus faecium [1] = test: Antibacterial activity against chlorguanide triazine-resistant Streptococcus faecium ATCC 8043 assessed as reduction in growth in presence of 0.002 ug/ml folic acid; type: functional, organism-based
# Procedure, shortened: (§1)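 Folate-requiring strains grown in medium with folic acid, 0.002 µg/ml for S. faecium and 0.001 µg/ml for L. casei; P. cerevisiae given folinic acid, 0.001 µg/ml. Resistant substrains came from serial transfer in rising chlorguanide triazine, and the most resistant were used. Compounds tested up to 1000 µg/ml, or 100 µg/ml when supply was limited. Growth read as Klett turbidity; IC50 is the µM concentration giving 50% growth inhibition.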
# Lacticaseibacillus casei [2] = test: Antibacterial activity against sensitive Lactobacillus casei ATCC 7469 assessed as reduction in growth in presence of 0.001 ug/ml folic acid; type: functional, organism-based
# Procedure, shortened: (§2)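 Folate-requiring strains in the medium of the earlier assay method. Folic acid was 0.002 μg/ml for S. faecium and 0.001 μg/ml for L. casei. Turbidity read on a Klett-Summerson colorimeter. IC50 is the micromolar concentration reducing growth to 50% of control. Top concentration was 1000 μg/ml, or 100 μg/ml if supply was limited.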
# Lacticaseibacillus casei [3] = test: Antibacterial activity against chlorguanide triazine-resistant Lactobacillus casei ATCC 7469 assessed as reduction in growth in presence of 0.001 ug/ml folic acid; type: functional, organism-based; procedure, shortened: as §1
# Pediococcus [4] = test: Antibacterial activity against sensitive Pediococcus cerevisiae ATCC 808 assessed as reduction in growth in presence of 0.001 ug/ml folinic acid; type: functional
# Procedure, shortened: (§3)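 P. cerevisiae grown with folinic acid at 0.001 μg/ml in the earlier-described medium. Turbidity read on a Klett-Summerson colorimeter. IC50 is the micromolar concentration reducing growth to 50% of control. Top concentration was 1000 μg/ml, or 100 μg/ml when supply was limited.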
# Pediococcus [5] = test: Antibacterial activity against chlorguanide triazine-resistant Pediococcus cerevisiae ATCC 808 assessed as reduction in growth in presence of 0.001 ug/ml folinic acid; type: functional; procedure, shortened: as §1
# Escherichia coli [6] = test: Antibacterial activity against sensitive Escherichia coli ATCC 10536 assessed as reduction in growth in presence of p-aminobenzoic acid; type: functional, organism-based
# Procedure, shortened: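 Reversal test. Drug inhibition was challenged with PABA in Sahyun et al. medium plus 0.6% acid-hydrolyzed casein. Growth read as turbidity on a Klett-Summerson colorimeter. Scored as reversal or nonreversal of the drug inhibition.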
# Plasmodium berghei [7] = test: Antimalarial activity against Plasmodium berghei infected in sc dosed mouse assessed as active dose required to increase of 100% in mean survival time; type: functional; conditions: read-out: MED
# Procedure, shortened: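 Mice received a standard blood-induced P. berghei inoculum and were then treated with one subcutaneous dose of compound suspended in peanut oil. The minimum active dose is the lowest dose that raised mean survival time by 100%.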
# Plasmodium berghei [8] = test: Antimalarial activity against Plasmodium berghei infected in sc dosed mouse assessed as dose required to survivors for period of 60 days; type: functional
# Procedure, shortened: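 Mice infected with a blood-induced P. berghei inoculum were given one subcutaneous dose in peanut oil. Survivors at 60 days counted as cured. The minimum curative dose is the lowest dose that cured any mouse.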
# Enterococcus faecium [9] = test: Antibacterial activity against sensitive Streptococcus faecium ATCC 8043 assessed as reduction in growth; type: functional, organism-based; procedure, shortened: as §1
# Enterococcus faecium [10] = test: Antibacterial activity against chlorguanide triazine-resistant Streptococcus faecium ATCC 8043 assessed as reduction in growth; type: functional, organism-based; procedure, shortened: as §1
# Enterococcus faecium [11] = test: Fold increase in resistance, ratio of IC50 for chlorguanide triazine-resistant Streptococcus faecium ATCC 8043 to IC50 for sensitive Streptococcus faecium ATCC 8043; type: functional
# Procedure, shortened: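 Resistant S. faecium substrain raised by serial transfer in increasing chlorguanide triazine. IC50 (µM, 50% growth inhibition by turbidity) was found for resistant and parent strains in folic acid (0.002 µg/ml) medium. Fold increase taken as IC50 resistant / IC50 sensitive.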
# Lacticaseibacillus casei [12] = test: Antibacterial activity against sensitive Lactobacillus casei ATCC 7469 assessed as reduction; type: functional, organism-based; procedure, shortened: as §1
# Lacticaseibacillus casei [13] = test: Antibacterial activity against chlorguanide triazine-resistant Lactobacillus casei ATCC 7469 assessed as reduction in growth; type: functional, organism-based; procedure, shortened: as §1
# Lacticaseibacillus casei [14] = test: Fold increase in resistance, ratio of IC50 for chlorguanide triazine-resistant Lactobacillus casei ATCC 7469 to IC50 for sensitive Lactobacillus casei ATCC 7469; type: functional
# Procedure, shortened: (§4)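 Resistant substrains were made by serial transfer in rising concentrations of cycloguanil, and the most resistant isolate of each organism was used. Both strains were assayed turbidimetrically under identical conditions. FIR = IC50 of the resistant strain divided by IC50 of the sensitive parent.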
# [15] = Antibacterial activity against sensitive Pediococcus cerevisiae ATCC 808 assessed as reduction; type: functional; procedure, shortened: as §3
# [16] = Antibacterial activity against chlorguanide triazine-resistant Pediococcus cerevisiae ATCC 808 assessed as reduction in growth; type: functional; procedure, shortened: as §1
# Pediococcus [17] = test: Fold increase in resistance, ratio of IC50 for chlorguanide triazine-resistant Pediococcus cerevisiae ATCC 808 to IC50 for sensitive Pediococcus cerevisiae ATCC 808; type: functional; procedure, shortened: as §4
# Escherichia coli [18] = test: Antibacterial activity against sensitive Escherichia coli ATCC 10536 assessed as reduction in growth; type: functional, organism-based
# Procedure, shortened: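 Growth inhibition in Sahyun et al. medium plus 0.6% acid-hydrolyzed casein. Growth read as turbidity on a Klett-Summerson photoelectric colorimeter. IC50 is the micromolar concentration giving 50% growth inhibition. Top concentration was 1000 μg/ml, or 100 μg/ml when compound was limited.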
# Enterococcus faecium [19] = test: Antibacterial activity against sensitive Streptococcus faecium ATCC 8043 assessed as reduction in growth in presence of 0.002 ug/ml folic acid; type: functional, organism-based; procedure, shortened: as §2
smiles,measurement,setting,value
CCCCN(CCCC)CC(O)c1cc(-c2ccc(Cl)c(Cl)c2)nc2c(Cl)cc(Cl)cc12 (centres undefined),inhibition,Enterococcus faecium [1],Active
same,inhibition,Lacticaseibacillus casei [2],Active
same,inhibition,Lacticaseibacillus casei [3],Active
same,inhibition,Pediococcus [4],Active
same,inhibition,Pediococcus [5],Active
same,inhibition,Escherichia coli [6],Active
same,minimal effective dose,Plasmodium berghei [7],5 mg/kg
same,MCD,Plasmodium berghei [8],20 mg/kg
same,IC50,Enterococcus faecium [9],327 µM
same,IC50,Enterococcus faecium [10],572 µM
same,Ratio IC50,Enterococcus faecium [11],2
same,IC50,Lacticaseibacillus casei [12],170 µM
same,IC50,Lacticaseibacillus casei [13],250 µM
same,Ratio IC50,Lacticaseibacillus casei [14],2
same,IC50,[15],290 µM
same,IC50,[16],354 µM
same,Ratio IC50,Pediococcus [17],1
same,IC50,Escherichia coli [18],182 µM
same,inhibition,Enterococcus faecium [19],Active
